Results on two compounds are retold here after ChEMBL document CHEMBL1133471, “Sequential cytotoxicity: a theory evaluated using novel 2-[4-(3-aryl-2-propenoyloxy)phenylmethylene]cyclohexanones and related compounds” (J Med Chem, 2000).

One assay relates to MOLT-4. Kind of assay: Concentration required to inhibit 50% of cell growth on human Molt 4/C8 cells. The assay is classed as functional, cell-based. Put shortly: (§1)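 Murine P388 D1 and L1210 leukemia cells and human Molt 4/C8 and CEM T-lymphocytes were tested. IC50 is the concentration inhibiting 50% of growth.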
A further assay relates to Tumor cancer cell line. Nature of the assay: (§2) Mean graph mid point was measured on all cell lines. The assay is classed as functional, Homo sapiens. Put shortly: (§3)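 Human tumor panel of about 55 lines: leukemia, melanoma, non-small-cell lung, colon, CNS, ovarian, renal, prostate and breast. Compounds generally tested from 10^-4 to 10^-8 M, noting 50% growth inhibition for each line. Mean graph midpoints taken for all lines, leukemic lines and colon lines. Duplicate or triplicate runs were averaged.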

Assay [1] in a line: Selectivity index is the ratio of MG MID value for all cell lines to that of leukemic cells. It counts as functional.
In the next assay the test system is Colon carcinoma cell. Nature of the assay: Mean graph mid point was measured on colon cancer cells. It counts as functional, Homo sapiens. Put shortly:
as §3

The subject of a further assay is CCRF-CEM. Nature of the assay: Concentration required to inhibit 50% of cell growth on CEM lymphocytes. The assay is classed as functional, cell-based. The note with it: Homo sapiens. Put shortly: as §1
Assay [2] has as its system leukaemia cell line. Kind of assay: Mean graph mid point was measured on leukemic cells. It counts as functional, Homo sapiens. Put shortly:
as §3

The next assay has as its system P388. Kind of assay: Concentration required to inhibit 50% of cell growth on murine P388 D1 cells. The assay is classed as functional, cell-based. To be noted: Mus musculus.
For assay [3], the species on record is Mus musculus. Nature of the assay: Sc score was calculated by implanting different tumor cell lines in hollow fibres in mice by the occurred). The assay is classed as functional. Put shortly: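 Mice carried hollow fibers with 12 human tumor lines (colon, breast, NSCLC, melanoma, ovarian, CNS) implanted ip and sc. Compounds were given ip at two doses daily for 4 days. Fibers were collected 1 day after the last dose. Viable cell mass was measured by MTT formazan conversion, giving the sc score.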

Assay [4] has as its system Mus musculus. Nature of the assay: Ip score was calculated by implanting different tumor cell lines in hollow fibres in mice by the intraperitoneal route(Net cell kill was observed it indicates the cytotoxicity was occurred). The assay is classed as functional.
Assay [5] is described as follows: Selectivity index is the ratio of MG MID value for all cell lines to that of colon cancer cells. It counts as functional.
The next assay deals with L1210. Kind of assay: Concentration required to inhibit 50% of cell growth on murine L1210 cells. The note with it: Mus musculus. It counts as functional, cell-based. Put shortly: as §1
The next assay has as its system Tumor cell line. The assay is described as §2. The assay is classed as functional, Homo sapiens. The method in brief:
as §3

The subject of assay [6] is Panel colon (Carcinoma cell lines). Nature of the assay: Mean graph mid point was measured on colon cancer cell lines. It counts as functional, Homo sapiens. Put shortly:
as §3

For assay [7], the system named is leukaemia cell line. Kind of assay: Mean graph mid point was measured on leukemicell lines. The assay is classed as functional, Homo sapiens. Put shortly:
as §3

In general, IC50 refers to the concentration needed to halve the response being measured. A high value points to a need for much substance. Turning to `CN(C)CC1CCC/C(=C\c2ccc(OC(=O)/C=C/c3ccccc3)cc2)C1=O.Cl` (stereo not given), the IC50 in the assay with MOLT-4 is 39.5 µM; in the assay with CCRF-CEM, 42.8 µM; in the assay with P388, 4.02 µM; with L1210, 32.8 µM. Also, the “MG MID” value was 2.41 µM in the assay with Tumor cancer cell line, 2.21 µM with Colon carcinoma cell and 1.06 µM with leukaemia cell line [2]. Further, the SI worked out at 2.3 in [1] and 1.1 in [5]. Moreover, the Subcut score in the assay listed under Mus musculus [3] is 14. Moreover, in the assay with Mus musculus [4], the Ip score is 12.
On to `CN(C)CC1CCC/C(=C\c2ccc(OC(=O)/C=C/c3ccc(Cl)c(Cl)c3)cc2)C1=O.Cl` (stereo not given), for which the IC50 came to 4.57 µM with MOLT-4, 5.82 µM in the assay on CCRF-CEM, 4.18 µM with P388 and 3.31 µM in the assay on L1210. The “MG MID” value in the assay on Tumor cell line turned out to be 3.57 µM; in assay [6] it was 2.38 µM; with leukaemia cell line [7], 0.83 µM. In addition, the SI in assay [1] was 4.3; in [5], 1.5.
